Source: ChEMBL document CHEMBL1148553, “C8c-C15 monoseco-analogues of the phenanthroquinolizidine alkaloids julandine and cryptopleurine exhibiting potent anti-angiogenic properties” (Bioorg Med Chem Lett, 2006)

What was measured:
[1] = system: CTLL; assay: Cytotoxicity against murine cytotoxic T cells, CTLL2; format: functional, cell-based; details: Mus musculus
How it was run: (§1)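 Dose-response proliferation assay over 0.16 to 20 µM (final) in tissue-culture plates. Cells were incubated 72 h at 37 °C in 5% CO2, and inhibition was read as Alamar Blue conversion by fluorescence at excitation/emission 544/590 nm.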

[2] = system: KHOS/NP; assay: Cytotoxicity against human osteosarcoma, KHOS-NP cells; format: functional, cell-based; how it was run: as §1
[3] = system: HT-1376; assay: Cytotoxicity against human bladder carcinoma, HT1376 cells; format: functional, cell-based; how it was run: as §1
[4] = species on record: Rattus norvegicus; assay: Inhibition of blood vessel growth in rat aorta at 10 ug/mL; format: functional
How it was run: (§2)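 In vitro angiogenesis assay using rat aorta blood vessel fragments, with compounds dissolved in DMSO. The read-out is percent inhibition of blood vessel growth at each fixed test concentration.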

[5] = system: MAT-Ly-Lu; assay: Cytotoxicity against rat prostate carcinoma, MatLyLu cells; format: functional, cell-based; how it was run: as §1
[6] = system: A549; assay: Cytotoxicity against human lung carcinoma, A549 cells; format: functional, cell-based; how it was run: as §1
[7] = system: BT-20; assay: Cytotoxicity against human breast carcinoma, BT20 cells; format: functional, cell-based; how it was run: as §1
[8] = system: A-431; assay: Cytotoxicity against human epidermoid carcinoma, A431 cells; format: functional, cell-based; how it was run: as §1
[9] = system: TF-1; assay: Cytotoxicity against human erythroleukemia TF1 cells; format: functional, cell-based; how it was run: as §1
[10] = system: HCT-15; assay: Cytotoxicity against human colon carcinoma, HCT15 cells; format: functional, cell-based; how it was run: as §1
[11] = system: A-375; assay: Cytotoxicity against human melanoma, A375 cells; format: functional, cell-based; how it was run: as §1
[12] = species on record: Rattus norvegicus; assay: Inhibition of blood vessel growth in rat aorta at 0.1 ug/mL; format: functional; how it was run: as §2
[13] = species on record: Rattus norvegicus; assay: Inhibition of blood vessel growth in rat aorta at 100 ug/mL; format: functional; how it was run: as §2
[14] = species on record: Rattus norvegicus; assay: Inhibition of blood vessel growth in rat aorta at 1 ug/mL; format: functional; how it was run: as §2
[15] = system: Daudi; assay: Cytotoxicity against human Burkitt lymphoma, DAUDI cells; format: functional, cell-based; how it was run: as §1
[16] = system: MES-SA/Dx5; assay: Cytotoxicity against human uterine sarcoma, MES-SA-Dx5 cells derived from MES-SA; format: functional, cell-based; how it was run: as §1
[17] = system: HEK293; assay: Cytotoxicity against HEK293 cells; format: functional, cell-based; details: Homo sapiens; how it was run: as §1
[18] = system: MES-SA; assay: Cytotoxicity against human uterine sarcoma, MES-SA cells; format: functional, cell-based; how it was run: as §1
[19] = system: BUD-8; assay: Cytotoxicity against human fibroblast, BUD8 cells; format: functional, cell-based; how it was run: as §1
[20] = system: HepG2; assay: Cytotoxicity against human hepatoma, HEPG2 cells; format: functional, cell-based; how it was run: as §1
[21] = system: Ramos; assay: Cytotoxicity against human Burkitt lymphoma, RAMOS cells; format: functional, cell-based; how it was run: as §1
[22] = system: PA-1; assay: Cytotoxicity against human ovarian teratocarcinoma, PA1 cells; format: functional, cell-based; how it was run: as §1
[23] = system: MCF7; assay: Cytotoxicity against human breast carcinoma, MCF7 cells; format: functional, cell-based; how it was run: as §1

| SMILES | IC50 [1] | IC50 [2] | IC50 [3] | inhibition at 10 µg/mL [4] | IC50 [5] | IC50 [6] | IC50 [7] | IC50 [8] | IC50 [9] | IC50 [10] | IC50 [11] | inhibition at 0.1 µg/mL [12] | inhibition at 100 µg/mL [13] | inhibition at 1 µg/mL [14] | IC50 [15] | IC50 [16] | IC50 [18] | IC50 [19] | IC50 [21] | IC50 [22] | further results |
| --- | --- | --- | --- | --- | --- | --- | --- | --- | --- | --- | --- | --- | --- | --- | --- | --- | --- | --- | --- | --- | --- |
| COc1cc2cc(CN3CCCC[C@H]3C)c3ccc(O)cc3c2cc1OC | 8.1 µM | 13.4 µM | 6.04 µM | 85% | > 20 µM | 15.2 µM | 11.6 µM | 20 µM | 8.4 µM | 7.97 µM | 9.38 µM | 18% | 100% | 47% | – | – | – | – | – | – | – |
| COc1ccc2c(CN3CCCC[C@@H]3C)cc3cc(OC)c(OC)cc3c2c1 | 7.61 µM | 12.3 µM | 9.68 µM | 100% | 15 µM | 11.2 µM | 10.2 µM | 8.12 µM | 7.2 µM | 7.82 µM | 8.96 µM | 17% | 100% | 42% | 9.08 µM | 11.7 µM | 10.1 µM | > 20 µM | > 20 µM | 7.38 µM | IC50 [17]: 15.5 µM; IC50 [20]: 8.12 µM |
| COc1cc2cc(CN3CCCC[C@@H]3C)c3ccc(O)cc3c2cc1OC | 9.09 µM | 15.4 µM | 8.31 µM | 74% | > 20 µM | 16.6 µM | 13.7 µM | 13.8 µM | 9.8 µM | 8.41 µM | 11.2 µM | 35% | 100% | 58% | 13.5 µM | 11.8 µM | 14.1 µM | 18.2 µM | 18.2 µM | 8 µM | IC50 [17]: 14.8 µM; IC50 [20]: 8.33 µM |
| COc1ccc(/C(=C\c2ccc(OC)c(OC)c2)CN2CCCC[C@H]2C)cc1 | > 20 µM | > 20 µM | > 20 µM | 62% | > 20 µM | > 20 µM | > 20 µM | > 20 µM | > 20 µM | > 20 µM | > 20 µM | 36% | 100% | 59% | > 20 µM | > 20 µM | > 20 µM | > 20 µM | > 20 µM | > 20 µM | IC50 [17]: > 20 µM; IC50 [20]: > 20 µM |
| COc1ccc(/C=C(/CN2CCCC[C@@H]2C)c2ccc(O)cc2)cc1OC | > 20 µM | > 20 µM | > 20 µM | 42% | > 20 µM | > 20 µM | > 20 µM | > 20 µM | > 20 µM | > 20 µM | > 20 µM | 31% | 100% | 53% | > 20 µM | > 20 µM | > 20 µM | > 20 µM | > 20 µM | > 20 µM | IC50 [17]: > 20 µM; IC50 [20]: > 20 µM |
| COc1ccc2ccc3cc(OC)c(OC)cc3c2c1 | 17.5 µM | > 20 µM | > 20 µM | 42% | > 20 µM | > 20 µM | > 20 µM | > 20 µM | > 20 µM | > 20 µM | > 20 µM | – | 83% | – | > 20 µM | > 20 µM | > 20 µM | > 20 µM | > 20 µM | > 20 µM | IC50 [23]: > 20 µM |
| COc1ccc2c3c(c4cc(OC)c(OC)cc4c2c1)C[C@H]1CCCCN1C3 [CRYPTOPLEURINE] | – | 0.01 µM | 0.004 µM | – | 0.003 µM | 0.003 µM | 0.003 µM | 0.003 µM | – | 0.003 µM | 0.003 µM | – | – | – | 0.002 µM | 0.003 µM | 0.003 µM | 0.006 µM | 0.003 µM | 0.002 µM | IC50 [23]: 0.003 µM |
| COc1ccc(/C=C(/CN2CCCC[C@H]2C)c2ccc(O)cc2)cc1OC | > 20 µM | > 20 µM | > 20 µM | 65% | > 20 µM | > 20 µM | > 20 µM | > 20 µM | > 20 µM | > 20 µM | > 20 µM | – | 100% | 43% | > 20 µM | > 20 µM | > 20 µM | > 20 µM | > 20 µM | > 20 µM | IC50 [17]: > 20 µM; IC50 [20]: > 20 µM |
| COc1ccc2c(CN3CCCC[C@H]3C)cc3cc(OC)c(OC)cc3c2c1 | 8.1 µM | 14 µM | 9.51 µM | 100% | 15 µM | 12 µM | 10.9 µM | 8.09 µM | 7.65 µM | 8.33 µM | 10.1 µM | 29% | – | 48% | 12 µM | 8.46 µM | 9.04 µM | > 20 µM | 15.5 µM | 7.27 µM | IC50 [17]: 17.1 µM; IC50 [20]: 7.27 µM |
| COc1ccc2c(CN(C)C)cc3cc(OC)c(OC)cc3c2c1 | 3.39 µM | 17.1 µM | 7.88 µM | 100% | 17.3 µM | 17 µM | 7.38 µM | 5.37 µM | 6.75 µM | 8.27 µM | 7.1 µM | 7% | – | 22% | 15.7 µM | 16.8 µM | 9.1 µM | > 20 µM | 16.6 µM | 4.16 µM | IC50 [23]: 18.6 µM |
| COc1ccc(/C(=C\c2ccc(OC)c(OC)c2)CN2CCCC[C@@H]2C)cc1 | > 20 µM | > 20 µM | > 20 µM | 43% | > 20 µM | > 20 µM | > 20 µM | > 20 µM | > 20 µM | > 20 µM | > 20 µM | 22% | 100% | 68% | > 20 µM | > 20 µM | > 20 µM | > 20 µM | > 20 µM | > 20 µM | IC50 [17]: > 20 µM; IC50 [20]: > 20 µM |
